Assay results from PMC7931646 (The Journal of Experimental Medicine, 2021).
pIC50: −log10 of the molar value. In brackets after ≈: the same amount, converted by molar mass. Read-outs that look alike come from different tables or passages of the source.

Experiments:
γ-secretase = conditions: ref Green et al., 2009; cited from earlier work
[1] = ref Green et al., 2009; cited from earlier work
[2] = Plasma protein binding, equilibrium dialysis; format: in vitro ADME; conditions: mouse
Summary of the method: (§1)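 Equilibrium dialysis of test compound in human, rat or mouse plasma against buffer across a semipermeable membrane. Compound concentrations in both compartments were measured by LC/MS, and percent bound was derived from them.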

CYP450 3A4 = CYP450 3A4 (Homo sapiens, UniProt P08684); test: CYP450 inhibition, recombinant isoform; format: in vitro ADME
Chain of CYP450 3A4 (P08684 whole entry, canonical isoform): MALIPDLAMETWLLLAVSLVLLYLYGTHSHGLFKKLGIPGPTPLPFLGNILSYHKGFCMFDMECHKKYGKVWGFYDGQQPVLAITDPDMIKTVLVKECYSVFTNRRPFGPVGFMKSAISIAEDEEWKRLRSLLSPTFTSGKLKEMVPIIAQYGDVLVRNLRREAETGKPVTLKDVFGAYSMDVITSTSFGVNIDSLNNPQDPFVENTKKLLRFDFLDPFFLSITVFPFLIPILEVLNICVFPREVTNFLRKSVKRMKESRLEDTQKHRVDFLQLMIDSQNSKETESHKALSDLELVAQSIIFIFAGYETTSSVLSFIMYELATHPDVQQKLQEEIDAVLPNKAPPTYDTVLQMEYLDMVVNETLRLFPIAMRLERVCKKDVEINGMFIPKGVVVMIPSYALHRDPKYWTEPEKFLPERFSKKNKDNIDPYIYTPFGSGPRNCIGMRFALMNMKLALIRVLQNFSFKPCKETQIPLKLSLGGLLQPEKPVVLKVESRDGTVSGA
Summary of the method: (§2)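 Recombinant human CYP450 isoforms were incubated with isoform-specific probe substrates; for CYP3A4 these were midazolam and testosterone. Inhibition was quantified by LC-MS/MS analysis of probe-substrate turnover.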

[3] = Liver microsomal stability, human; format: in vitro ADME; conditions: liver microsomes
Summary of the method: (§3)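 Test compound at 1 µM was incubated for 30 min with liver microsomes at 1 mg/ml (human, rat or mouse). Result is percent of parent compound remaining.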

[4] = Kinetic solubility in simulated intestinal fluids; format: physicochemical; conditions: for FaSSIF dissolved compound concentration: FaSSIF pH 6.5, UV/Vis absorbance; for FeSSIF dissolved compound concentration: FeSSIF pH 5.8, UV/Vis absorbance
Summary of the method: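 Dissolved test compound concentration in FaSSIF or FeSSIF simulated intestinal fluids, determined by UV/Vis absorbance.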

[5] = tested on: S. typhimurium bacterial strains TA98, TA100, TA1535, TA1537; test: Non-GLP screening; format: cell-based, Salmonella typhimurium; conditions: 5–100 µM, with and without Aroclor-induced rat liver S9
Summary of the method: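 Non-GLP mini-Ames screen using S. typhimurium TA98, TA100, TA1535 and TA1537, with and without Aroclor-induced rat liver S9. Test article was applied at 5–100 µM. Read-out was bacterial growth from reversion of the histidine mutation.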

[6] = Kinetic aqueous solubility, PBS pH 7.4; format: physicochemical; conditions: PBS buffer, pH 7.4, aqueous buffer, kinetic from dmso stock
Summary of the method: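 Kinetic solubility in PBS at pH 7.4, read by UV/Vis absorbance and reported in micromolar.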

CYP450 2C9 = CYP450 2C9 (Homo sapiens, UniProt P11712); test: CYP450 inhibition, recombinant isoform; format: in vitro ADME
Chain of CYP450 2C9 (P11712 whole entry, canonical isoform): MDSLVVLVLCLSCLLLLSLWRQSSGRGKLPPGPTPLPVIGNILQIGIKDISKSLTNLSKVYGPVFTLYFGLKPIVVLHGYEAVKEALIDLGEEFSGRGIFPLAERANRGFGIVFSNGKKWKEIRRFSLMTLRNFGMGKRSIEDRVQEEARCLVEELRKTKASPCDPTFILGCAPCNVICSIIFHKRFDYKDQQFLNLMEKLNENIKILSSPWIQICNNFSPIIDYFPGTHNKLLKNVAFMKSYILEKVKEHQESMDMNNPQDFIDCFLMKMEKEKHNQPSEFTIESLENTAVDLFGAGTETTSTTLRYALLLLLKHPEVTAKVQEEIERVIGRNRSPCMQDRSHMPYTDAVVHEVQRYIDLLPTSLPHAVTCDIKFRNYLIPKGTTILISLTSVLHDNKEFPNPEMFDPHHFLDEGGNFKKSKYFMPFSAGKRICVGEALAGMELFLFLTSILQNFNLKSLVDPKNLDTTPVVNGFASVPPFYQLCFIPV

CYP450 2C19 = CYP450 2C19 (Homo sapiens, UniProt P33261); test: CYP450 inhibition, recombinant isoform; format: in vitro ADME
Chain of CYP450 2C19 (P33261 whole entry, canonical isoform): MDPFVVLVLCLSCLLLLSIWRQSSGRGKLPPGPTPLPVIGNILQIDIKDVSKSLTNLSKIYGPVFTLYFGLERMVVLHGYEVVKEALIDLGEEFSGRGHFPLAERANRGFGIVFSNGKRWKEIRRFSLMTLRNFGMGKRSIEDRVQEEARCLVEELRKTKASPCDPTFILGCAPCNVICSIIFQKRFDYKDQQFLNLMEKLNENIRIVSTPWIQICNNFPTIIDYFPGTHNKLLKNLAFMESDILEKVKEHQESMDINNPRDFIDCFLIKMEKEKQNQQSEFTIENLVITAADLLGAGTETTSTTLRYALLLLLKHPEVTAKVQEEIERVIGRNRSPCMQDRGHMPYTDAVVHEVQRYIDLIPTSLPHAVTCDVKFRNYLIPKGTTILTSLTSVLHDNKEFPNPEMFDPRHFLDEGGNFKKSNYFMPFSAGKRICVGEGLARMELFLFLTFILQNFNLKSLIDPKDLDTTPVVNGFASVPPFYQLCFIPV
Summary of the method: as §2

[7] = Liver microsomal stability, mouse; format: in vitro ADME; conditions: liver microsomes
Summary of the method: as §3

[8] = Plasma protein binding, equilibrium dialysis; format: in vitro ADME; conditions: rat
Summary of the method: as §1

[9] = Plasma protein binding, equilibrium dialysis; format: in vitro ADME; conditions: human
Summary of the method: as §1

[10] = Liver microsomal stability, rat; format: in vitro ADME; conditions: liver microsomes
Summary of the method: as §3

CYP450 2D6 = CYP450 2D6 (Homo sapiens, UniProt P10635); test: CYP450 inhibition, recombinant isoform; format: in vitro ADME
Chain of CYP450 2D6 (P10635 whole entry, canonical isoform): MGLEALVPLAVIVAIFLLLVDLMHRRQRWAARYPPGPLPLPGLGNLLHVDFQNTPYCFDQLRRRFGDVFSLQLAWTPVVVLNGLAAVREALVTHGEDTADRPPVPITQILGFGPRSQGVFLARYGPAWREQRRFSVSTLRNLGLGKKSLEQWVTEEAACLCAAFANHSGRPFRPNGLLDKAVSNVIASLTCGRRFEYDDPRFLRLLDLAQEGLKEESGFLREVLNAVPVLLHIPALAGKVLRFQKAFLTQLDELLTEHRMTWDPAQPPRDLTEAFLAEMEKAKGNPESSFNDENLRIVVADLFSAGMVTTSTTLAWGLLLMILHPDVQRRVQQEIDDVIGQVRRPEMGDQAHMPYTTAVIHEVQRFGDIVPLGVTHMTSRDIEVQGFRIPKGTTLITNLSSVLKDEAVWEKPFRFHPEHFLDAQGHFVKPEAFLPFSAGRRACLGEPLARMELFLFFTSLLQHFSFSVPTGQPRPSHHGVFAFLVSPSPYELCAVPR
Summary of the method: as §2

P-glycoprotein (MDR1) = test: MDR1-MDCK permeability; format: in vitro ADME; conditions: dog
Summary of the method: (§4)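 Transport across MDR1-MDCK cell monolayers. Apparent permeability was measured in the apical-to-basolateral direction (× 10−6 cm/s). Efflux ratio was calculated as Papp B-A / Papp A-B.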

MDR1-MDCK permeability = format: in vitro ADME; conditions: dog
Summary of the method: as §4

CYP450 1A2 = biological target: T1, CYP450 1A2 (Homo sapiens, UniProt P05177); test: CYP450 inhibition, recombinant isoform; format: in vitro ADME
T1 sequence (P05177 1-516): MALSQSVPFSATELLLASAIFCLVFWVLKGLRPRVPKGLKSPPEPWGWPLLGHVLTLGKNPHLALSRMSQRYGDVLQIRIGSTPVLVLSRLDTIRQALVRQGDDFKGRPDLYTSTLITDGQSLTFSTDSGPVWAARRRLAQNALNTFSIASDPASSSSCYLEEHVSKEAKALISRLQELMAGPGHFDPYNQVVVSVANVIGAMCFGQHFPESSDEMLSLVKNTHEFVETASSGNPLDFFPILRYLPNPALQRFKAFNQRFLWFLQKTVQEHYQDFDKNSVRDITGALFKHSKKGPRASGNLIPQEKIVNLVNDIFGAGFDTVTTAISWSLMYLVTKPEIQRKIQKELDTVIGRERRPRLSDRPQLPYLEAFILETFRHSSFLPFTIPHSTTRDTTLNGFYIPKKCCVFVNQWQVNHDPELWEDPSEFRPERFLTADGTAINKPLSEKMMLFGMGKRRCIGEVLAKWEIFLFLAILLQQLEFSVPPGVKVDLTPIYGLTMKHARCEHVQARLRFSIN
Summary of the method: as §2

hERG channel = hERG channel (Homo sapiens, UniProt Q12809); test: Patch-Xpress patch-clamp hERG assay in HEK-293 cells; format: cell-based
Chain of hERG channel (Q12809 whole entry): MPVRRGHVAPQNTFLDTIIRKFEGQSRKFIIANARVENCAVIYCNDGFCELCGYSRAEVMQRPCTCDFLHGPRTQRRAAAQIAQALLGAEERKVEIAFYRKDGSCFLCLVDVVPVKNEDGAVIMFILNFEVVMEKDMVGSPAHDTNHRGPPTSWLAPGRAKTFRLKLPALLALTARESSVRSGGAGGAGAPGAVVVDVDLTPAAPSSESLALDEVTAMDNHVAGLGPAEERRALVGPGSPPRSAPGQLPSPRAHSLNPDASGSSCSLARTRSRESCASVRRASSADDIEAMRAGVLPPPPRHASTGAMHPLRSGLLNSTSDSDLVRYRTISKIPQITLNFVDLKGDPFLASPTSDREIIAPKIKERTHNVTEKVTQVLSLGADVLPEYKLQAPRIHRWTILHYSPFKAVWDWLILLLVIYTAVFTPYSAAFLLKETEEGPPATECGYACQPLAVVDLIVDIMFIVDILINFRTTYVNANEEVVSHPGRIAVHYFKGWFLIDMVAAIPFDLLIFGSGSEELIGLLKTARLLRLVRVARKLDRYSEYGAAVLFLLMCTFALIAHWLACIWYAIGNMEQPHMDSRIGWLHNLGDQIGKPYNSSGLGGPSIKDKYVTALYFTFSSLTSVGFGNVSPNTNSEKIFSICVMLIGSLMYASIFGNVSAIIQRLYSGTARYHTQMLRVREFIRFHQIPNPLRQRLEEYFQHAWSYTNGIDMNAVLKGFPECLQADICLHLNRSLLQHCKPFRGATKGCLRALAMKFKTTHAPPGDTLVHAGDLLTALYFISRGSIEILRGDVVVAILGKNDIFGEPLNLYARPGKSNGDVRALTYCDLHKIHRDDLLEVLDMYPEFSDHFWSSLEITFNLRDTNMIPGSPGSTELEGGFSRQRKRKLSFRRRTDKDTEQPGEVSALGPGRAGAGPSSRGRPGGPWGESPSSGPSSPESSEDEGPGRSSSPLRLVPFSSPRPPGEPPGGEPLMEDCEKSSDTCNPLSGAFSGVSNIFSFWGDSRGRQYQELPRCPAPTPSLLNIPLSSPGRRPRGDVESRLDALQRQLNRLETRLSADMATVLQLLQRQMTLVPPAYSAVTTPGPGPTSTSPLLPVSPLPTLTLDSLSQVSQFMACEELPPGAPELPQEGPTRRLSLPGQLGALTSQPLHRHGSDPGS

CSF Aβ42 and Aβ40 = conditions: human, 200 mg, ref Soares et al., 2016, cited from earlier work
[11] = GLP 28-d IND-enabling safety/toxicology study of compound 1 in rats; format: in vivo, rat; conditions: data not shown
[12] = tested on: S. typhimurium strains TA1535, TA1537, TA98, TA100 and E. coli strain WP2 (uvrA); test: GLP Salmonella–Escherichia coli/microsome plate incorporation; format: cell-based, Salmonella typhimurium; conditions: S. typhimurium TA98 and TA100, only with Aroclor-induced rat liver S9; data not shown
Summary of the method: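 GLP plate-incorporation mutagenicity test using S. typhimurium TA1535, TA1537, TA98 and TA100 and E. coli WP2 (uvrA). Each strain was run with and without a metabolic activation mix of Aroclor 1254–induced rat liver microsomes (S9). Read-out is revertant bacterial growth.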

[13] = GLP 28-d IND-enabling safety/toxicology study of compound 1 in NHPs; format: in vivo, NHP; conditions: data not shown
plasma Aβ42 = conditions: human, 250 mg, SAD study; ref Yu et al., 2014; cited from earlier work
CSF Aβ42 = conditions: human, ref Ahn et al., 2020, cited from earlier work; for CSF Aβ42 levels lowered: MAD study
[14] = CYP450 IC50 3A4 (m), probe substrate midazolam

Row | Structure (SMILES) | fraction unbound [2] | pIC50 (CYP450 3A4) | pIC50 (CYP450 3A4; [14]) | remaining at 0.5 h, 1 µM [3] [%] | FaSSIF dissolved compound concentration [4] | FeSSIF dissolved compound concentration [4] | Ames [5] | solubility kinetic [6] [µM] | pIC50 (CYP450 2C9) | pIC50 (CYP450 2C19) | remaining at 0.5 h, 1 µM [7] [%] | fraction unbound [8] | fraction unbound [9] | remaining at 0.5 h, 1 µM [10] [%] | pIC50 (CYP450 2D6) | efflux ratio (P-glycoprotein (MDR1)) | Papp A→B (MDR1-MDCK permeability) [×10⁻⁶ cm/s] | pIC50 (CYP450 1A2) | pIC50 (hERG channel) | also measured
1 | C[C@@H](C(=O)O)c1ccc(-c2ccccc2)c(F)c1 [R-flurbiprofen] |  |  |  |  |  |  |  |  |  |  |  |  |  |  |  |  |  |  |  | in vitro GSM activity (γ-secretase): weak; efficacy in phase 3 human trials [1]: did not show efficacy
2 | COc1nc(-c2cc(C)c(N[C@@H](C)c3c(F)cc(F)cc3F)nn2)ccc1-n1cnc(C)c1 [Compound 3, (S)-6-(6-methoxy-5-(4-methyl-1H-imidazol-1-yl)pyridin-2-yl)-4-methyl-N-(1-(2,4,6-trifluorophenyl)ethyl)pyridazin-3-amine] | 0.003 | 4.77 | 4.72 | 100 | 79 | 82 | Negative | < 1.3 | 5.89 | 4.89 | 100 | 0.003 | 0.003 | 100 | 4.70 | 1.1 | 30.2 | 5.44 | 5.51 | CYP450 2C9 IC50 relative to Aβ42 IC50 (CYP450 2C9): over 200 fold; safety margin between Aβ42 IC50 and hERG IC20 (hERG channel): > 100 fold; IC20 (hERG channel; human, HEK-293 cells expressing hERG): 1 µM
3 | CNc1nc(Nc2ccc(-n3cnc(C)n3)c(OC)c2)nc2c1CC[C@H]2c1ccc(F)cc1 [BMS-932481] |  |  |  |  |  |  |  |  |  |  |  |  |  |  |  |  |  |  |  | maximal lowering of CSF Aβ40 levels (CSF Aβ42 and Aβ40; 2-wk MAD study): 74%; maximal lowering of CSF Aβ42 levels (CSF Aβ42 and Aβ40; 2-wk MAD study): 77%; stage 3 elevations in alanine amino transferase (CSF Aβ42 and Aβ40): two of six subjects
4 | COc1nc(-c2cc(C)c(N[C@@H](C)c3ccc(F)cc3)nn2)ccc1-n1cnc(C)c1 [Compound 1, (S)-N-(1-(4-fluorophenyl)ethyl)-6-(6-methoxy-5-(4-methyl-1H-imidazol-1-yl)pyridin-2-yl)-4-methylpyridazin-3-amine] | 0.002 | 5.05 | 4.85 | 78 | >100/ >100 | >100/ >100 | Positive | 6.6 (≈ 2.76 µg/mL) | 5.89 | 5.16 | 76 | 0.001 | 0.004 | 84 | 5.33 | 0.9 | 37.2 | 4.43 | 5.21 | finding in GLP 28-d IND-enabling study in rat [11]: potentially mutagenic metabolite(s); Ames assay results [12]: highly variable; finding in GLP 28-d IND-enabling study in NHPs [13]: evidence of corrected QT interval prolongation
5 | COc1nc(/C=C/c2nc3n(n2)CCC[C@H]3c2ccccc2C(F)(F)F)ccc1-n1cnc(C)c1 [E2212] |  |  |  |  |  |  |  |  |  |  |  |  |  |  |  |  |  |  |  | maximal lowering of plasma Aβ42 levels (AUC0–24 h) (plasma Aβ42): 44.1%
6 | Cc1cn(-c2ccc3n(c2=O)CCN([C@@H](C)[C@@H]2CC[C@H](c4cc(F)c(Cl)cc4C(F)(F)F)O2)C3=O)cn1 [PF-06648671] |  |  |  |  |  |  |  |  |  |  |  |  |  |  |  |  |  |  |  | CSF Aβ42 levels lowered (CSF Aβ42; 100 mg): 44%; CSF Aβ42 levels lowered (CSF Aβ42; 200 mg): 59%; CSF Aβ42 levels lowered (CSF Aβ42; 360 mg): 65%; safety profile (CSF Aβ42; up to 360 mg qd for 14 d): good safety profile
